Assay results as given in paper PMC2233693 (The Journal of General Physiology, 2000).
Changes are numbered by the printed parent chain. Like-named read-outs stand apart in the source and are kept apart here.

How the values were obtained:
Assay type in all cases: biochemical
[1] = molecular target: T1, E340G mutant bovine olfactory CNG channel (Bos taurus, UniProt Q03041, E340G); assay: Blockage of macroscopic current by internal Ca2+, inside-out patches; conditions: read-out: K i for internal Ca2+ blockage, +80 mV, 1 mM cGMP, average
T1 sequence (Q03041 1-663 E340G): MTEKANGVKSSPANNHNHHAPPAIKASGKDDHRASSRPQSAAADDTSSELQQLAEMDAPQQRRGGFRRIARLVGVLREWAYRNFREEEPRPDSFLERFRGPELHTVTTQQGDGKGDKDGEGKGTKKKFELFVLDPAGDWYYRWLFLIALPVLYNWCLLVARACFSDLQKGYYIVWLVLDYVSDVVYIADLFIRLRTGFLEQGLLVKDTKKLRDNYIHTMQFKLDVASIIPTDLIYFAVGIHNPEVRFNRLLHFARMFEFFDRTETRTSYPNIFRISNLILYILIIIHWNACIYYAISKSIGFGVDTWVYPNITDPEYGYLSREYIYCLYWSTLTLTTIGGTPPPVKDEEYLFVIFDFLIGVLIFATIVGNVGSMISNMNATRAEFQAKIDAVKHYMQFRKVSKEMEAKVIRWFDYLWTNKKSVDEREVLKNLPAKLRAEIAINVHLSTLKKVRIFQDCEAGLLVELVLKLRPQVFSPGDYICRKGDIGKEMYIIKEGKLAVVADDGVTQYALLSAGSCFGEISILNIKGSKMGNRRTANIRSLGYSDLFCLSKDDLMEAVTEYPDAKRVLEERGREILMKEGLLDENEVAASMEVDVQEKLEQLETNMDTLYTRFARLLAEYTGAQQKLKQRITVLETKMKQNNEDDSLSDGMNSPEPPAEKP

[2] = molecular target: T1, E340G mutant bovine olfactory CNG channel; assay: External Ca2+ blockage of single-channel current, outside-out patches; conditions: for n (single-channel Ca2+ blockage): Fig. 7 patch
In short: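 Outside-out oocyte patches with cGMP in the pipette (wild-type 5 μM, E340G 1 mM) and increasing external Ca2+. Single-channel currents at +80 and −80 mV, filtered at 2 kHz, sampled at 10 kHz. Amplitudes from all-points histograms (30 s) fitted with summed Gaussians, normalised to divalent-free current, Hill-fitted for Ki and n. Two further patches per channel type.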

[3] = molecular target: T2, E340D mutant bovine olfactory CNG channel (Bos taurus, UniProt Q03041, E340D)
T2 sequence (Q03041 1-663 E340D): T1 sequence (Q03041 1-663 E340G) with G340D

[4] = molecular target: T2, E340D mutant bovine olfactory CNG channel; conditions: cGMP

Row | Compound | Ki [1] | effect on single-channel amplitude ([2]; 1 or even 10 mM external Ca2+, 1 mM cGMP) | n (single-channel Ca2+ blockage) ([2]; +80 mV) | n (single-channel Ca2+ blockage) ([2]; −80 mV) | n(−80 mV), Hill coefficient ([3]; cGMP) | I(−80 mV)/I(+80 mV) ([3]; cGMP-gated current) | EC50 ([3]; read-out: K 1/2, cGMP, +80 mV) | EC50 ([3]; read-out: K 1/2, cGMP, −80 mV) | EC50 ([3]; read-out: K 1/2,cG, −80 mV, single patch, Fig. 1 fit) | n cG ([3]; −80 mV, single patch, Fig. 1 fit) | P max (+80 mV) [4] | P max (−80 mV) [4] | L, equilibrium gating constant ([4]; allosteric model fit, mean ± SD)
1 | [Ca+2] [Ca^2+] | 1500 ± 400 µM | only slightly reduced | 0.7 | 0.8 | – | – | – | – | – | – | – | – | –
2 | Nc1nc2c(ncn2[C@@H]2O[C@@H]3COP(=O)(O)O[C@H]3[C@H]2O)c(=O)[nH]1 [cGMP] | – | – | – | – | 2.6 ± 0.4 | 1.30 ± 0.10 | 4.8 ± 1.1 µM | 4.9 ± 1.1 µM | 4.5 µM | 2.7 | 0.985 ± 0.007 | 0.987 ± 0.007 | 66 ± 15
